Compound activity from PubChem.
Most compounds without a hit are left out; they make up all but 3.5% or so of the library.
MrgX1 antagonist = antagonists of human MrgX1 receptor; Q96LB2; MRGX1-HEK293 calcium flux, Fluo-4, BAM8-22 antagonism; active compounds read low; B-score at 10 µM; 1.3% of 310,000 active;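 active means calcium-response B-score plate-corrected more than 3 library SD below zero, starting fluorescence within 5 deviations, no agonist response on first addition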;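 further: peak minus trough fluorescence over baseline after final BAM8-22 challenge near maximal dose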
Target sequence (Q96LB2 whole entry, looked up): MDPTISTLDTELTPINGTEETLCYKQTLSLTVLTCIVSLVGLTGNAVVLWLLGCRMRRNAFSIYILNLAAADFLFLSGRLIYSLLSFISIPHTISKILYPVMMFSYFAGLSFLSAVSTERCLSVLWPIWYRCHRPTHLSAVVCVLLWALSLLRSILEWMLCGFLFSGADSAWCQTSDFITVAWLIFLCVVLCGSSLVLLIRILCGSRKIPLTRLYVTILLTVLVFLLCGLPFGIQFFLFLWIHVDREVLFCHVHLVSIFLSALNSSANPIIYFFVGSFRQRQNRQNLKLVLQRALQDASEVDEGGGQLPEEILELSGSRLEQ
RGS4 pot = potentiators or activators of RGS4; HEK293 M3R/inducible RGS4, carbachol calcium flux Fluo4; active compounds read low; B-score at 10 µM; 0.92% of 310,000 active;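 active means B-score of the integrated calcium signal more than 4 SD below the library mean, with starting fluorescence not abnormally high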;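 further: negative B-score means reduced calcium response which marks RGS4 activation or potentiation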
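Material: M3R-expressing HEK293 line, RGS4 induced by doxycycline | Schedule: Overnight RGS4 induction, 30 min dye load 37 °C, 20 min compound RT | Measured by: Fluo4 fluorescence kinetic imaging of calcium | Read-out: Integrated calcium ratio converted to B score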
MrgX1 agonist = agonists of human MrgX1 receptor; Q96LB2; MrgX1-HEK293 cells, Fluo-4 calcium fluorescence, agonist mode; active compounds read high; B-score at 10 µM; 0.44% of 310,000 active;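 active means calcium response B-score plate-corrected fluorescence ratio at least 3 library SD, with starting fluorescence B-score inside 5 SD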
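Test system: Stable human MrgX1 HEK293 cell line | Schedule: Overnight plating before 1 h dye loading | Read-out basis: Baseline-normalised fluorescence change ratio, B-scored | Detection: Kinetic calcium dye fluorescence, Fluo-4 NW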
MrgX1 allo act = human MrgX1 positive allosteric modulation, primary screen; Q96LB2; MrgX1-HEK293, Fluo-4 calcium flux, FDSS; active compounds read high; B-score at 10 µM; 0.63% of 310,000 active; AID 588675;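 active means plate-corrected calcium response at least 3 library SD above typical, normal starting fluorescence, not activating the receptor alone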;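 further: compound read alongside a low EC10 to EC30 dose of BAM8-22 agonist; peak minus trough fluorescence over baseline measured at the second addition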
RGS4 inh = inhibitors of human RGS4 | P49798 | HEK293 M3R/RGS4 inducible, Fluo-4 calcium flux; active compounds read high; triggered by carbachol at its EC20 | B-score at 10 µM | 0.45% of 310,000 active;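 active means B-score, a plate-corrected calcium signal, over three deviations above library mean, with baseline fluorescence within five deviations of library mean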;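 further: RGS4 expression induced by doxycycline in cells with stable M3 receptor; B-score is computed from the integrated fluorescence ratio over baseline after carbachol; higher B-score means a larger calcium signal and so more RGS4 inhibition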
A number is an active result; n = inactive.

SMILES	MrgX1 antagonist	RGS4 pot	MrgX1 agonist	MrgX1 allo act	RGS4 inh
CCOc1ccc(N(CC(=O)Nc2cc(Cl)ccc2C)S(C)(=O)=O)cc1	n	n	n	n	n
COc1ccc(S(=O)(=O)/N=C2/NC(=O)/C(=C/c3ccco3)S2)cc1	n	n	n	7.5	n
O=C1S/C(=C/c2ccc(N3CCOCC3)o2)C(=O)N1Cc1ccc(F)cc1	n	n	46	n	n
NCC/C=C1/c2ccccc2CSc2ccccc21	n	-7	n	n	n
c1ccc(C(c2ccccc2)c2noc(CN3CCN(C4CCCC4)CC3)n2)cc1	n	n	n	n	n
CCCOc1ccc(/C=C2/C(=O)ON=C2C)cc1OCC	n	n	n	n	n
COc1ccc(S(=O)(=O)Nc2cccc(C)n2)c2ccccc12	n	n	n	n	n
Cc1ccc(-c2noc(-c3cc(C(C)(C)C)nn3Cc3ccccc3)n2)cc1	-6.85	n	n	n	n
CCN(CC(=O)Nc1c(F)cccc1F)C(=O)c1cc(C)nc2ccccc12	n	n	n	n	n
COc1cc2c(cc1NC(=S)Nc1cccc(C(F)(F)F)c1)oc1ccccc12	-5.7	n	n	n	n
CC1=C/C(=C\C=C(C#N)C#N)N(C)c2ccccc21	-5.7	n	n	n	n
Cc1ccccc1NC(=O)CSc1ccc(-c2ccc(-n3cccn3)cc2)nn1	n	n	n	n	n
CC(OC(=O)/C(C#N)=C/c1ccc(N(C)C)cc1)C(=O)N(C)c1ccccc1 (configuration not stated)	n	-7.2	n	n	n
COC(=O)c1sc(NC(=S)NNC(=O)c2c(Br)c(C)nn2C)c(C(=O)OC)c1C	-5.1	n	n	n	n
CCN(Cc1ccccc1)C(=O)CCS(=O)(=O)c1ccc2c(c1)NC(=O)CO2	n	n	n	n	n
CC(C)c1ccc(/C=C/c2[nH]c(=O)[nH]c(=O)c2[N+](=O)[O-])cc1	n	n	n	n	n
CCOC(=O)C1CCCN(C(=O)c2ccc(C)c([N+](=O)[O-])c2)C1 (configuration not stated)	n	-8.59	n	n	n
CCC1=NN2C(=N)/C(=C\c3cccn3-c3cccc(Cl)c3)C(=O)N=C2S1	n	n	n	10.5	n
CCSc1nc(C(F)(F)F)cc(=O)n1-c1ccccc1	n	n	n	n	n
COc1nc(N/N=C/c2ccc(C)cc2)nc(N2CCCCC2)n1	n	n	n	n	n
Oc1ccccc1C=NCC(O)c1ccccc1 (configuration not stated)	n	n	n	n	n
Cc1cc(C)cc(NC(=O)[C@@H](NC(=O)c2ccco2)C(C)C)c1	n	n	n	n	n
O=C(CCNc1ccc(Cc2ccncc2)cc1)c1cccc([N+](=O)[O-])c1	n	n	n	n	n
CN1/C(=C\C=C2/SC(=S)NC2=O)C(C)(C)c2ccccc21	n	n	28.2	n	n
CCOC(=O)c1[nH]c2ccc(Br)cc2c1NC(=O)CCN1CCCC(C)C1 (configuration not stated)	n	-8.6	n	n	n
SMILES	MrgX1 antagonist	RGS4 pot	MrgX1 agonist	MrgX1 allo act	RGS4 inh
CCN(CC)S(=O)(=O)c1ccc2oc(C(=O)O)c(C)c2c1	n	n	n	n	n
Cc1ccc(Cc2nnc(SCC(=O)Nc3ccccc3Cl)[nH]c2=O)cc1	n	n	n	n	n
O=C(O)c1ccc(S(=O)(=O)NCC2CCCO2)cc1 (configuration not stated)	n	n	n	n	n
O=C(Nc1ccc(Cc2ccncc2)cc1)c1ccc([N+](=O)[O-])o1	n	n	n	n	n
CC(C)[C@H](NC(=O)[C@H](CCCN=C(N)N)NC(=O)NC(Cc1ccccc1)C(=O)O)C(=O)NC(C=O)CCCN=C(N)N (some centres not stated)	n	n	45.6	n	n
O=[N+]([O-])c1ccc(OCC(O)CNC2CCCC2)cc1 (configuration not stated)	n	n	28	n	n
O=C(COC(=O)c1c2ccccc2cc2ccccc12)Nc1ncc(C(F)(F)F)cc1Cl	n	-7	n	n	n
O=C(O)c1ccc(N=Nc2c(O)[nH]c3cc(Cl)ccc23)cc1	-6	n	n	n	n
NC(=O)Cn1c(=O)n(CC(=O)N2CCCCC2)c(=O)c2sccc21	n	n	n	n	n
